# Bioassay records (PubChem)
# Most compounds without a hit are left out; they make up all but 5.4% or so of the library.
# T cruzi inh = blocks replication of Trypanosoma cruzi. hit rate 1.4% among 300,000. inhibition, % (no concentration beside the values). AID 1885. T. cruzi beta-gal in NIH3T3, luminescence, 90 h;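 active = mean inhibition across valid replicates above about 55%, limit read from the data; inconclusive = mean below that limit but half or more replicates reach it; inactive = mean below it, under half of replicates reach it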;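 also: signal also drops with host cell toxicity which is not excluded here; 0% = plate median of DMSO wells and 100% = zero luminescence signal; higher percent means less beta-gal luminescence so fewer parasites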
#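 Test system: β-gal T. cruzi (Tulahuen C4) inside NIH/3T3 cells / Quantity: 5,000 cells/well / Measured by: luminescence from GalScreen with 0.05% NP40, read after 60 min / Medium: DMEM plus 2% FBS / Measure: parasite load inhibition, % / Reagent: Tulahuen C4 trypomastigotes, 5000/well / Schedule: co-culture of at least 90 h after 3 h attachment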
# Mdm2 MdmX PPI = human Mdm2/MdmX binding inhibition. inhibition, % at 8 µM. O15151+Q00987. hit rate 3% among 330,000. SaOS-2 split-luciferase Mdm2/MdmX complementation, luminescence. AID 485346;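 active = inhibition of at least 50% at 8 µM in the primary screen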
# Target sequence (O15151 whole entry, looked up): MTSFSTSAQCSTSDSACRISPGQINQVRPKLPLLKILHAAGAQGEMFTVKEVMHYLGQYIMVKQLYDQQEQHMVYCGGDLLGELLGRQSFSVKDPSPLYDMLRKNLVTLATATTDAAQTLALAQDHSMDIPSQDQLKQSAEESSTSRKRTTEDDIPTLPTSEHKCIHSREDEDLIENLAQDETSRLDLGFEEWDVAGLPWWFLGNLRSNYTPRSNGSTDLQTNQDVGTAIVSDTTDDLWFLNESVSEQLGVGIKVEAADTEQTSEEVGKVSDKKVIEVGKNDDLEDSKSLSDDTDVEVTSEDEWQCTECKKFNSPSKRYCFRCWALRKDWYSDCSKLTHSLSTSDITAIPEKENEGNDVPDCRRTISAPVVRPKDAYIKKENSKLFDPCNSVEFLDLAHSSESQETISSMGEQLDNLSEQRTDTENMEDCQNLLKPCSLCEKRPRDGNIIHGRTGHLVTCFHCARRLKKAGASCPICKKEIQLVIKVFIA
# Target sequence (Q00987 whole entry, looked up): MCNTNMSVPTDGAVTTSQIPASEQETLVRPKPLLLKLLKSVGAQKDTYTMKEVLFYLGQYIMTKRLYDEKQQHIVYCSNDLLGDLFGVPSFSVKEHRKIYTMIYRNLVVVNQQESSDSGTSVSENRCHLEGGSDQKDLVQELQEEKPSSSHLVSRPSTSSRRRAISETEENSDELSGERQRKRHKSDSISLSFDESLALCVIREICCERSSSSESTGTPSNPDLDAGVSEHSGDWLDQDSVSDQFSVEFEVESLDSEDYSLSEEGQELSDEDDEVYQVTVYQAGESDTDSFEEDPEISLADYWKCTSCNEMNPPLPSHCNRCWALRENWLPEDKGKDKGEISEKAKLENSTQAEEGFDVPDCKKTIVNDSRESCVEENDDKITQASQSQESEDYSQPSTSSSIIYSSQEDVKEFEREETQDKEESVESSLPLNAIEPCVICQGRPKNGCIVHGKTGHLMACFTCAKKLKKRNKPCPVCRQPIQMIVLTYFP
# SKKanGAS inh = inhibitors of SKKanGAS S. pyogenes growth in kanamycin (SK-promoter or general growth effect); BacTiter-Glo, 6 h; inhibition, % at 7.5 µM; hit rate 1.3% among 300,000; AID 1662;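 active = mean replicate score, as percent of positive control median, at least 50; inconclusive = mean below 50 but one replicate at or above 50; inactive = mean and every replicate below 50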;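 also: strain carries kanamycin resistance gene driven by streptokinase promoter and grows in 40 µg/ml kanamycin; loss of luminescence reflects streptokinase promoter inhibition or plain growth inhibition; 0% = median of DMSO wells and 100% = positive control at its reference dose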
# CSC inhib = blocks cancer stem cells. cancer stem cell-like cells viability, luminescence. inhibition, % at 7.5 µM. hit rate 1.1% among 300,000. AID 2717; in the data active = inhibition above about 75%; inconclusive = no clear call, values can overlap the other calls; tested in HMLE shEcad cells
# aSyn UTR inh = MLPCN primary screen, SNCA 5' untranslated region. hit rate 0.82% among 300,000. alpha-synuclein 5'UTR reporter, inhibitor activity. inhibition, % (tested at 7.5 µM); in the data active = inhibition above about 60%; inconclusive = no clear call, values can overlap the other calls;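 also: H4 neuroglioblastoma cells stably carrying SNCA 5'UTR luciferase fusion; 0% = DMSO wells and 100% = positive control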
# * marks the source's active call; other numbers are inactive results; ? = inconclusive; . = no result given.
SMILES,T cruzi inh,Mdm2 MdmX PPI,SKKanGAS inh,CSC inhib,aSyn UTR inh
Nc1ccccc1-[n+]1c(-c2ccccc2)cc(-c2ccccc2)cc1-c1ccccc1,61*,42,16,7,-21
Clc1ccc(COC(Cn2ccnc2)c2ccc(Cl)cc2Cl)cc1 (stereo not drawn),47,34,74*,64,7
CCCNC1=C(C)C(=O)C2=C(C1=O)C(COC(N)=O)[C@]1(OC)C3NC3CN21 (stereo partly drawn),27,-11,109*,-14,-21
O[C@@H]1CCCN2CCc3c([nH]c4ccccc34)[C@H]12,1,.,98*,-9,9
COC(=O)C1=C(c2cccc(OCc3ccccc3)c2)C[C@@H]2CC[C@H]1N2C(=O)NCCc1ccc(F)cc1,.,16,.,9,.
C[C@]12CCC(=O)C=C1CC[C@@H]1C2[C@H](O)C[C@]2(C)C(=O)CCC12 (stereo partly drawn),-7,-5,-1,-12,1
COC(=O)CC1(CC(=O)OC)C(=O)N(c2ccccc2)C(=O)N(c2ccccc2)C1=O,-10,-1,-5,-9,-13
C/C(=N\NC(=O)c1ccccc1O)c1c(O)n(C2CCCCC2)c(=O)[nH]c1=O,-26,14,50*,-7,-9
Cc1[nH]c2ccccc2c1C(=O)CN1CC=C(c2ccccc2)CC1,97*,14,-11,-10,6
CC(C)=CCc1c(O)cc2c(c1O)C(=O)CC(c1ccc(O)cc1)O2 (stereo not drawn),-10,29,50*,99*,-53
COc1ccccc1CCNCc1ccc(OC)c(OC)c1OC,6,-8,-12,12,16
CCCCn1c(O)c(/C=N/NC(=O)c2ccncc2)c(=O)[nH]c1=S,-9,28,106*,3,0
O=C(Nc1ccc(OC(=O)N2CCCCC2)cc1)N1CCOCC1,-9,2,4,-18,89*
Cc1cc(Br)c(NC(=O)CN2CC=C(c3ccccc3)CC2)c(Br)c1,72*,-13,-6,.,11
CC(C)[C@]12O[C@H]1[C@@H]1O[C@]13[C@]1(O[C@H]1C[C@H]1C4=C(CC[C@@]13C)C(=O)OC4)[C@@H]2O,?,.,-5,9,124*
O=C(Nc1cccnc1)c1c(O)c2c(n(Cc3ccccc3)c1=O)CCCC2,27,29,52*,19,6
Cn1c(=O)n(CC(=O)N2CCC3(CC2)OCCO3)c(=O)c2ccccc21,-10,14,-4,-5,-11
O=C1NC(=O)C(CCc2ccncc2)(Cc2ccc(OCc3ccccc3)cc2)C(=O)N1,-17,12,-20,-8,-16
COc1ccc(N/N=C/c2c(O)n(-c3cccc(C)c3)c(=O)[nH]c2=O)cc1,-5,6,-8,95*,15
CCCC1COC(Cn2cncn2)(c2ccc(Cl)cc2Cl)O1 (stereo not drawn),65*,5,0,-1,6
CC1(c2ccc(Cl)cc2Cl)OCC(Cn2cncn2)O1 (stereo not drawn),-26,-13,-5,-13,28
C/C(=N\Nc1ccccc1)c1c(O)n(-c2ccccc2)c(=O)[nH]c1=O,.,-19,4,75*,.
C=C(C=O)CC1CC(O)[C@]2(C)OC3C[C@@H]4OC5C[C@]6(C)O[C@]7(C)CCC8OC9C[C@]%10(C)OC(/C(C)=C\CO)C(O)CC%10OC9CC(C)C8OC7CC6O[C@]5(C)C/C=C\C4OC3CC2O1 (stereo partly drawn),.,10,.,-8,.
N#CC(C#N)=C(C#N)c1ccc(Nc2ccccc2)cc1,-24,14,6,93*,-15
O=P1(Oc2ccccc2)OCCCS1 (stereo not drawn),-2,15,9,1,-22
SMILES,T cruzi inh,Mdm2 MdmX PPI,SKKanGAS inh,CSC inhib,aSyn UTR inh
COc1ccc(-c2n(-c3ccccn3)c3ccccc3[n+]2-c2ccccn2)cc1,20,.,-3,.,-7
C#CC[N+]1(C)[C@@H]2CC[C@H]1CC(OC(=O)C(CO)c1ccccc1)C2 (stereo partly drawn),-4,4,-4,-13,-8
CCC(=NCCCN(CC)CC)c1c(O)n(C2CCCCC2)c(=O)[nH]c1=O,66*,6,2,-9,5
COc1cc2c(cc1OC)C(C1c3cc4c(cc3CCN1C)OCO4)OC2=O (stereo not drawn),-11,1,-12,9,-6
COc1ccccc1CN1CCCC(C(=O)c2ccccc2SC)C1 (stereo not drawn),60*,17,16,-9,?
O=c1[nH]c(O)c(/C=C2/C=CC(c3cc(Cl)ccc3Cl)=N2)c(=O)[nH]1,-11,46,-8,38,-56
O=c1oc2ccccc2c(O)c1C(c1ccc([N+](=O)[O-])cc1)c1c(O)c2ccccc2oc1=O,-17,.,62*,.,3
O=[N+]([O-])c1ccc(-c2ccccc2)c([As](=O)(O)O)c1,33,11,4,2,-19
COc1ccccc1CN1CCCC(C(=O)c2ccccc2OC)C1 (stereo not drawn),18,3,-3,-3,6
CCOC(=O)c1c(-c2ccc(OC)cc2)oc2ccc(OC(=O)N(C)C)cc12,19,18,39,76*,-10
CC(=O)N1CC(=O)Nc2ccc(Br)cc2C1c1ccc(F)cc1 (stereo not drawn),-10,-6,0,-5,-23
Cc1ccc2c(c1)C1CN(C)CCC1N2C(=O)c1cccnc1Cl (stereo not drawn),-5,12,-13,-10,22
C[C@]12CC[C@H]3C(CCC4(O)CC(O)CC[C@]34C=O)C1=CC[C@H]2c1ccc(=O)oc1 (stereo partly drawn),-2,33,3,78*,82*
CCCCCCC(=O)N/N=C/c1c(O)n(CCCC)c(=S)[nH]c1=O,-16,3,84*,12,17
COc1ccc(N/N=C/c2c(O)n(-c3ccc(C)c(C)c3)c(=O)[nH]c2=O)cc1,21,-7,-2,117*,46
COc1ccc(/C=N\N=C(N)N)cc1,62*,-21,-2,-4,-5
C/C(=N\Nc1ccccc1)c1c(O)[nH]c(=O)[nH]c1=O,32,18,11,82*,19
COC(=O)C1=C(c2ccc(C(C)=O)cc2)C[C@@H]2CC[C@H]1N2C(=O)NCc1ccc(F)cc1,.,15,.,-26,.
O=C(O)c1cccc2nc3ccccc3nc12,18,7,3,14,59
CC/C(=N\NC(=S)Nc1ccccc1)c1c(O)[nH]c(=O)[nH]c1=O,-8,-2,-5,-15,4
Clc1ccc(CSC(Cn2ccnc2)c2ccc(Cl)cc2Cl)cc1 (stereo not drawn),50,42,.,37,5
COc1cccc(CNCCc2cccc(F)c2)c1OC,59*,9,3,-9,3
COc1cc(CC(=O)N2C[C@H]3C[C@@H](C2)c2cccc(=O)n2C3)cc(OC)c1OC,.,10,.,-9,.
Cc1nc2cc(-c3ccccc3)nn2c(C)c1CCC(=O)N1CCC2(CC1)OCCO2,6,22,-7,9,79*
Oc1ccc2ccccc2c1CN1CC=C(c2ccccc2)CC1,-75,8,11,-9,-33
CN(C)c1cccc2c(C#N)ccc(N(C)C)c12,14,3,5,0,19
O=C1C(Cc2cnc[nH]2)NC(=S)N1c1ccccc1 (stereo not drawn),-14,9,2,0,-22
O=c1[nH]oc2c1CCNC2,.,24,.,1,.
CC(C)(C)n1cccc1/C=C1\C(=O)NC(=O)N(c2ccccc2)C1=O,-7,0,0,.,-5
